The results in this text go back to ChEMBL document CHEMBL3272294, “Antiviral activity of some beta-diketones. 1. Aryl alkyl diketones. In vitro activity against both RNA and DNA viruses” (1977).

≈ marks a conversion by molar mass, not a printed value. Calls of active or inactive are those of the source. No cut-off for these calls is given here. Bounds are passed on as bounds.

In one experiment the test system is Equine rhinovirus. As to the kind of experiment: Antiviral activity against Equine rhinovirus assessed as inhibition of virus-induced cytopathic effect at 33 degC after 48 hrs by two-fold dilution method.
Experiment [1] concerns Human alphaherpesvirus 1. As to the kind of experiment: Antiviral activity against Herpes simplex virus 1 Sheely assessed as inhibition of virus-induced cytopathic effect at 37 degC after 72 hrs by two-fold dilution method. It is filed as functional. Particulars: Human alphaherpesvirus 1, Sheely. The essentials: (§1)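 Susceptible monolayers in stationary tubes were infected with 100 tissue culture infective doses and allowed to adsorb for 1 h. Compound was then added in M-199 with 5% inactivated fetal calf serum at 50–0.3 μg/mL in twofold dilutions, four tubes per dilution. Tubes were held at 37 °C and CPE was scored at 48 and 72 h. MIC is the lowest nontoxic level giving complete CPE inhibition, with toxicity read from uninfected parallel tubes.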

The subject of experiment [2] is Human alphaherpesvirus 2. Description: Antiviral activity against Herpes simplex virus 2 Curtis assessed as inhibition of virus-induced cytopathic effect at 37 degC after 72 hrs by two-fold dilution method. It is filed as functional. Particulars: Human alphaherpesvirus 2, Curtis. The essentials: as §1
Experiment [3] deals with Human alphaherpesvirus 2. Description: Antiviral activity against Herpes simplex virus 2 assessed as inhibition of virus-induced cytopathic effect at 37 degC after 72 hrs by two-fold dilution method. In kind it is functional. Particulars: for MIC: Human alphaherpesvirus 2, 72 h. The essentials: as §1
The test system of a further experiment is rhinovirus A2. Description: Antiviral activity against Human rhinovirus 2 assessed as inhibition of virus-induced cytopathic effect at 37 degC after 72 hrs by two-fold dilution method. It is filed as functional. Conditions: Rhinovirus A.
The next experiment concerns rhinovirus B14. Description: Antiviral activity against Human rhinovirus 14 assessed as inhibition of virus-induced cytopathic effect at 37 degC after 72 hrs by two-fold dilution method. It is filed as functional. Conditions: Rhinovirus B.
Experiment [4] is described as follows: Antiviral activity against Human rhinovirus 17 assessed as inhibition of virus-induced cytopathic effect at 37 degC after 72 hrs by two-fold dilution method. It is filed as functional, Human rhinovirus B17. Particulars: Rhinovirus B.
Experiment [5] deals with unidentified influenza virus. As to the kind of experiment: Antiviral activity against Parainfluenza virus assessed as inhibition of virus-induced cytopathic effect at 37 degC after 72 hrs by two-fold dilution method. It is filed as functional. The essentials:
as §1

The subject of experiment [6] is Respiratory syncytial virus. As to the kind of experiment: Antiviral activity against Respiratory syncytial virus assessed as inhibition of virus-induced cytopathic effect at 37 degC after 72 hrs by two-fold dilution method. It is filed as functional. Conditions: human respiratory syncytial virus. The essentials:
as §1

For experiment [7], the system named is Human alphaherpesvirus 1. As to the kind of experiment: Antiviral activity against Herpes simplex virus 1 assessed as inhibition of virus-induced cytopathic effect at 37 degC after 72 hrs by two-fold dilution method. It is filed as functional. Conditions: Human alphaherpesvirus 1, 72 h. The essentials: as §1
Experiment [8] deals with Influenza A virus. Description: Antiviral activity against Influenza A2 virus Jap 170 infected in ferret trachea assessed as reduction in viral yield at 100 ug/ml after 3 days followed by compound-washout measured after 24 hrs by chick embryo-based hemagglutination titration method relative to control. In kind it is functional. Set-up: scale not given: the % may be the effect or the level left.

Experiment [9] relates to Influenza A virus. As to the kind of experiment: Antiviral activity against Influenza A2 virus Jap 170 infected in ferret trachea assessed as reduction in viral yield at 200 ug/ml after 3 days followed by compound-washout measured after 24 hrs by chick embryo-based hemagglutination titration method relative to control. It is filed as functional. Also on record: scale not given: the % may be the effect or the level left.

Regarding `CCC(=O)C(CCCCCCc1ccc(Cl)cc1OC)C(=O)CC`, in the experiment on Equine rhinovirus, the MIC worked out at 3 mg/L (≈ 8.5 µM).

For the compound `CCC(=O)C(CCCCCCc1ccc(Cl)cc1O)C(=O)CC`, the MIC in the experiment on Equine rhinovirus turned out to be 0.7 mg/L (≈ 2.07 µM).

Take `Nc1ccn([C@@H]2O[C@H](CO)[C@@H](O)[C@@H]2O)c(=O)n1` [CYTARABINE]: the MIC with Human alphaherpesvirus 1 [1] and with Human alphaherpesvirus 2 [2] was less than 3 mg/L throughout.

In the case of `CCC(=O)C(CCCCCCc1ccc(OC(=O)c2ccc(C)cc2)cc1)C(=O)CC`, the MIC with Equine rhinovirus came out at 12 mg/L (≈ 28.4 µM).

For the compound `CCC(=O)C(CCCCCCc1ccc(O)cc1)C(=O)CC`, the MIC in the experiment on Human alphaherpesvirus 2 [3] stood at 12 mg/L (≈ 39.4 µM); with rhinovirus A2, 3 mg/L (≈ 9.85 µM); with rhinovirus B14, 6 mg/L (≈ 19.7 µM); in experiment [4] it was 6 mg/L (≈ 19.7 µM); in experiment [5], 3 mg/L (≈ 9.85 µM); in [6] it was 6 mg/L (≈ 19.7 µM). The MIC in the experiment with Human alphaherpesvirus 1 [7] is 12 mg/L (≈ 39.4 µM); with Human alphaherpesvirus 1 [1] it was 12 mg/L (≈ 39.4 µM); in the experiment with Human alphaherpesvirus 2 [2] it was 12 mg/L (≈ 39.4 µM); in the experiment with Equine rhinovirus, 3 mg/L (≈ 9.85 µM). Also, the Activity with Influenza A virus [8] came to 94%; in the experiment on Influenza A virus [9] it was 99.9%.

Regarding `CCC(=O)C(CC/C(=C/CCc1ccc2c(c1)OCO2)CC)C(C)=O` (centres undefined), the MIC in the experiment on Equine rhinovirus worked out at 12 mg/L (≈ 34.8 µM).

As for `CC/C(=C\CCc1ccc2c(c1)OCO2)CCC1CCCC1=O` (centres undefined), the MIC with Equine rhinovirus came out at 6 mg/L (≈ 19.1 µM).

As to `CCC(=O)C(CCCCCCCc1ccc(O)cc1)C(=O)CC`, the MIC in the experiment on Human alphaherpesvirus 2 [3] and with Equine rhinovirus was 6 mg/L (≈ 18.8 µM) throughout.

Take `CCC(=O)C(CC/C=C/CCc1ccc(NC(C)=O)cc1)C(=O)CC`: in the experiment with Equine rhinovirus, the MIC was 12 mg/L (≈ 34.9 µM).

With `CCC(=O)C(CCCCCCc1cccc(O)c1)C(=O)CC`, in the experiment with Equine rhinovirus, the MIC is 6 mg/L (≈ 19.7 µM).

As to `CCC(=O)C(CCCCCc1ccc(O)cc1)C(=O)CC`, the MIC in the experiment on Human alphaherpesvirus 2 [3] and in the experiment with Equine rhinovirus was 12 mg/L (≈ 41.3 µM) throughout.

Regarding `CCC(=O)C(CC/C=C/CCc1ccc(OCc2ccccc2)cc1)C(=O)CC`, the MIC in the experiment with Equine rhinovirus worked out at 3 mg/L (≈ 7.64 µM).

In the case of `CCC(=O)C(CCC(CC)CCCc1ccc2c(c1)OCO2)C(=O)CC` (centres undefined), in the experiment on Equine rhinovirus, the MIC amounted to 3 mg/L (≈ 8.32 µM).

In the case of `CCC(=O)C(CC/C(=C/CCc1ccc2c(c1)OCO2)CC)C(=O)CC`, the MIC in the experiment with Equine rhinovirus was 6 mg/L (≈ 16.7 µM).

For `CCC(=O)C(CC/C=C/CCc1ccc(OC(F)(F)F)cc1)C(=O)CC`, the MIC in the experiment on Equine rhinovirus turned out to be 6 mg/L (≈ 16.2 µM).

Turning to `CCC(=O)C(CCCc1ccc(O)cc1)C(=O)CC`, the inhibition entry with Human alphaherpesvirus 2 [3] was “inactive”.

As to `CCC(=O)C(CC/C=C/CCc1ccc2c(c1)OCO2)C(=O)CC`, the MIC in the experiment with Equine rhinovirus worked out at 3 mg/L (≈ 9.08 µM).

Regarding `CCC(=O)C(CCCCCCc1ccc(Cl)cc1)C(=O)CC`, the MIC in the experiment on Equine rhinovirus is 1.5 mg/L (≈ 4.65 µM).

For `CCC(=O)C(CCCCCCc1ccccc1OC)C(=O)CC`, the MIC in the experiment on Equine rhinovirus is 12 mg/L (≈ 37.7 µM).

For `CCC(=O)C(CCCCCCc1ccccc1O)C(=O)CC`, in the experiment on Equine rhinovirus, the MIC was determined as 6 mg/L (≈ 19.7 µM).

Turning to `CCC(=O)C(CCCCCCc1ccc(O)c(O)c1)C(=O)CC`, the MIC with Equine rhinovirus stood at 1.5 mg/L (≈ 4.68 µM).

Consider `CCC(=O)C(CCCCCCc1ccc(OC)cc1)C(=O)CC`, for which the MIC in the experiment with Equine rhinovirus worked out at 3 mg/L (≈ 9.42 µM).

With `CCC(=O)C(CCCCCCc1ccc(OC(=O)c2cc(OC)c(OC)c(OC)c2)cc1)C(=O)CC`, the MIC in the experiment on Equine rhinovirus came out at 6 mg/L (≈ 12 µM).

On to `CCC(=O)C(CCCCCCc1ccc(OC(=O)c2ccccc2C)cc1)C(=O)CC`, for which, in the experiment on Equine rhinovirus, the MIC is 6 mg/L (≈ 14.2 µM).

With `O=c1[nH]c(=O)n([C@H]2C[C@H](O)[C@@H](CO)O2)cc1I` [IDOXURIDINE], the MIC with Human alphaherpesvirus 1 [1] and in the experiment on Human alphaherpesvirus 2 [2] was 6 mg/L (≈ 16.9 µM) in each case.

As for `Nc1ncnc2c1ncn2[C@@H]1O[C@H](CO)[C@@H](O)[C@@H]1O` [VIDARABINE], the MIC with Human alphaherpesvirus 1 [1] and in the experiment with Human alphaherpesvirus 2 [2] was 12 mg/L (≈ 44.9 µM) in each case.

As for `CCC(=O)C(CCCCCCc1ccc(Cl)cc1Cl)C(=O)CC`, the MIC in the experiment on Equine rhinovirus was determined as 3 mg/L (≈ 8.4 µM).

For `CCC(=O)C(CCCCCCCCc1ccc(O)cc1)C(=O)CC`, the MIC in the experiment on Human alphaherpesvirus 2 [3] and in the experiment with Equine rhinovirus was 3 mg/L (≈ 9.02 µM) in each case.

On to `CCC(=O)C(CCCCCCCCCCc1ccc(O)cc1)C(=O)CC`, for which the MIC with Human alphaherpesvirus 2 [3] and in the experiment on Equine rhinovirus was 12 mg/L (≈ 33.3 µM) in each case.

As to `CCC(=O)C(CCCCCCCCCc1ccc(O)cc1)C(=O)CC`, the MIC with Human alphaherpesvirus 2 [3] stood at 6 mg/L (≈ 17.3 µM).

Turning to `CCC(=O)C(CCCCCCc1ccc(OC(C)=O)cc1)C(=O)CC`, the MIC in the experiment with Equine rhinovirus was found to be 6 mg/L (≈ 17.3 µM).

As to `CCC(=O)C(CC/C(C)=C/CCc1ccc2c(c1)OCO2)C(=O)CC`, the MIC in the experiment with Equine rhinovirus came out at 3 mg/L (≈ 8.71 µM).

With `CC/C(=C\CCc1ccc2c(c1)OCO2)CCC(C(C)=O)C(C)=O`, the MIC in the experiment on Equine rhinovirus was found to be 6 mg/L (≈ 18.2 µM).

On to `CCC(=O)C(CCCCCCc1ccc(OC(=O)c2cccc(OC)c2)cc1)C(=O)CC`, for which, in the experiment with Equine rhinovirus, the MIC worked out at 3 mg/L (≈ 6.84 µM).

With `CCC(=O)C(CCCCCCc1ccc(OC(=O)c2cccc(C)c2)cc1)C(=O)CC`, the MIC in the experiment on Equine rhinovirus was found to be 3 mg/L (≈ 7.1 µM).

Take `CCC(=O)C(CC/C=C/CCc1cc(OC)c(OCc2ccccc2)c(OC)c1)C(=O)CC`: in the experiment with Equine rhinovirus, the MIC stood at 6 mg/L (≈ 13.3 µM).

`CCC(=O)C(CCCCc1ccc(O)cc1)C(=O)CC`: the MIC in the experiment with Human alphaherpesvirus 2 [3] was 12 mg/L (≈ 43.4 µM); in the experiment with Equine rhinovirus, 6 mg/L (≈ 21.7 µM).

As for `CCC(=O)C(CCCCCCc1ccc(OC(F)(F)F)cc1)C(=O)CC`, in the experiment with Equine rhinovirus, the MIC is 6 mg/L (≈ 16.1 µM).

For `CCOC(=O)C(CC/C(=C/CCc1ccc2c(c1)OCO2)CC)C(C)=O` (centres undefined), the MIC in the experiment with Equine rhinovirus was determined as 6 mg/L (≈ 16.6 µM).

For `CCC(=O)C(CCCCCCc1ccccc1)C(=O)CC`, the MIC with Equine rhinovirus is 6 mg/L (≈ 20.8 µM).

Turning to `CCC(=O)C(CC/C(=C/CCc1ccc(C(=O)OC)cc1)CC)C(=O)CC`, the MIC in the experiment on Equine rhinovirus turned out to be 25 mg/L (≈ 67.1 µM).

`CCC(=O)C(CCCCCCc1ccc(C)cc1)C(=O)CC`: in the experiment on Equine rhinovirus, the MIC came out at 6 mg/L (≈ 19.8 µM).

For the compound `CCCC(=O)C(CC/C(=C/CCc1ccc2c(c1)OCO2)CC)C(=O)OCC` (centres undefined), in the experiment with Equine rhinovirus, the MIC was determined as 12 mg/L (≈ 30.9 µM).

Regarding `CCC(=O)C(CCCCCCc1ccc2c(c1)OCO2)C(=O)CC`, the MIC in the experiment on Equine rhinovirus turned out to be 6 mg/L (≈ 18 µM).

For `CCC(=O)C(CC/C(=C/C=C/c1ccc2c(c1)OCO2)CC)C(=O)CC`, in the experiment with Equine rhinovirus, the MIC worked out at 6 mg/L (≈ 16.8 µM).
